# Tests used:
# [1] = biological target: Glutamate NMDA receptor; assay: Displacement of [3H]-MK-801 from rat cortical membranes NMDA receptor by beta counting analysis in absence of spermine
# In short: (§1)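 Membranes from rat frontoparietal cortex and hippocampus, prepared in 50 mM Tris acetate pH 7.0. 5 nM [3H]MK-801 was incubated with membranes (~1 mg wet tissue) for 3 h at 23 °C in 10 mM Tris acetate pH 7.0 with 10 µM glutamate and glycine, in triplicate, with or without 30 µM spermine. Compounds were tested at 3–4 concentrations. Nonspecific binding was set with 100 µM (S)-ketamine. Bound ligand was filtered and scintillation-counted. Spermine sensitivity = IC50 (with spermine)/IC50 (without).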
# [2] = biological target: Glutamate NMDA receptor; assay: Displacement of [3H]-MK-801 from rat cortical membranes NMDA receptor by beta counting analysis in presence of 30 uM spermine; in short: as §1
# [3] = biological target: Glutamate NMDA receptor (Rattus norvegicus) (UniProt P35439+Q00959+Q00960+Q00961+Q62645+Q8VHN2+Q9R1M7); assay: Ratio of IC50 for displacement of [3H]-MK-801 from rat cortical membranes NMDA receptor in presence of 30 uM spermine to IC50 for displacement of [3H]-MK-801 from rat cortical membranes NMDA receptor in absence of 30 spermine; in short: as §1
# [4] = biological target: Glutamate NMDA receptor; assay: Displacement of [3H]-ifenprodil from rat cortical membranes NMDA receptor by beta counting analysis in absence of spermine
SMILES,IC50 [1] [µM],IC50 [2] [µM],Ratio IC50 [3],IC50 [4] [µM]
N=C(N)c1ccc(COc2ccccc2OCc2ccc(C(=N)N)cc2)cc1,2.19,18.4,10.1,7.29
N=C(N)c1ccc(OCc2ccccc2COc2ccc(C(=N)N)cc2)cc1,1.46,5.54,4,1.42
CN(CCCN(C)c1ccc(C(=N)N)cc1)c1ccc(C(=N)N)cc1,1.84,24.7,14.7,31.2

# Now from value to compound:
IC50 [1] [µM],IC50 [2] [µM],Ratio IC50 [3],IC50 [4] [µM],SMILES
2.01,50.7,30.2,0.76,N=C(N)c1ccc(NCCNc2ccc(C(=N)N)cc2)cc1
1.14,13.8,11.8,9.16,CCN(CCN(CC)c1ccc(C(=N)N)cc1)c1ccc(C(=N)N)cc1

# Source: ChEMBL document CHEMBL3593210, “Pentamidine analogs as inhibitors of [(3)H]MK-801 and [(3)H]ifenprodil binding to rat brain NMDA receptors” (Bioorg Med Chem, 2015)
